According to ChEMBL document CHEMBL1141897, “Pyrrolidinedione derivatives as antibacterial agents with a novel mode of action” (Bioorg Med Chem Lett, 2005):
Converted amounts (≈) assume the structure as drawn.

Tests used:
Assay type in all cases: functional
[1] = test system: Streptococcus pneumoniae; assay: Minimum inhibitory concentration against Streptococcus pneumoniae G9A strain was determined
[2] = test system: Escherichia coli; assay: Inhibitory concentration of the compound against Escherichia coli was determined
[3] = test system: Escherichia coli; assay: Minimum inhibitory concentration of the compound againstEscherichia coli HN818 strain was determined
Outline: (§1)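 Whole-cell MIC panel of the Gram-positive S. aureus 133 and S. pneumoniae G9A, plus two E. coli strains: Neumann (wild type) and HN818 (efflux pump deletion strain).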

[4] = test system: Escherichia coli; assay: Minimum inhibitory concentration of the compound againstEscherichia coli Neumann strainwas determined; outline: as §1
[5] = test system: Staphylococcus aureus; assay: Inhibitory concentration of the compound against Staphylococcus aureus was determined
[6] = test system: Staphylococcus aureus; assay: Minimum inhibitory concentration of the compound against Staphylococcus aureus 133 strain was determined; outline: as §1

Structure (SMILES)	MIC [1]	IC50 [2]	MIC [3]	MIC [4]	IC50 [5]	MIC [6]
C/C=C/C=C/C(=O)N[C@@H](CC(=O)N[C@H](C(=O)[C@H]1CC(=O)N(C)C1=O)C(C)C)c1ccccc1	> 64 µg/mL	> 200 nM	> 64 µg/mL	> 64 µg/mL	> 1000 nM	> 64 µg/mL
C/C=C/C=C/C(=O)N[C@@H](CC(=O)N[C@H](C(=O)[C@@H]1C(=O)N(C2CC2)C(=O)[C@H]1C)C(C)C)c1ccccc1	> 64 µg/mL	60 nM	> 64 µg/mL	> 64 µg/mL	2560 nM	> 64 µg/mL
C/C=C/C=C/C(=O)N[C@@H](CC(=O)N[C@H](C(=O)[C@@H]1C(=O)N(C)C(=O)[C@H]1C)C(C)C)c1ccccc1	> 64 µg/mL	25 nM	16 µg/mL (≈ 34.2 µM)	> 64 µg/mL	211 nM	16 µg/mL (≈ 34.2 µM)
C/C=C/C=C/C(=O)N[C@@H](CC(=O)N[C@H](C(=O)[C@@H]1C(=O)N(NC)C(=O)[C@H]1C)C(C)C)c1ccccc1	16 µg/mL (≈ 33.2 µM)	14 nM	8 µg/mL (≈ 16.6 µM)	> 64 µg/mL	105 nM	4 µg/mL (≈ 8.29 µM)
C/C=C/C=C/C(=O)N[C@@H](CC(=O)N[C@H](C(=O)[C@@H]1C(=O)N(N(C)C)C(=O)[C@H]1C)C(C)C)c1ccccc1	16 µg/mL (≈ 32.2 µM)	33 nM	4 µg/mL (≈ 8.05 µM)	> 64 µg/mL	238 nM	4 µg/mL (≈ 8.05 µM)
COc1cccc(/C=C/C(=O)N[C@@H](CC(=O)N[C@H](C(=O)[C@@H]2C(=O)NC(=O)[C@H]2C)C(C)C)c2ccccc2)c1	16 µg/mL (≈ 30.8 µM)	4 nM	2 µg/mL (≈ 3.85 µM)	32 µg/mL (≈ 61.6 µM)	43 nM	4 µg/mL (≈ 7.7 µM)
C/C=C/C=C/C=C/C(=O)N[C@@H](CC(=O)N[C@H](C(=O)[C@@H]1C(=O)NC(=O)[C@H]1C)C(C)C)c1ccccc1	8 µg/mL (≈ 16.7 µM)	13 nM	32 µg/mL (≈ 66.7 µM)	> 64 µg/mL	305 nM	8 µg/mL (≈ 16.7 µM)
C/C=C/C=C/C(=O)N[C@@H](CC(=O)N[C@H](C(=O)[C@@H]1C(=O)N(CCOC)C(=O)[C@H]1C)C(C)C)c1ccccc1	64 µg/mL (≈ 125 µM)	150 nM	> 64 µg/mL	> 64 µg/mL	1300 nM	64 µg/mL (≈ 125 µM)
C/C=C/C=C/C(=O)N[C@@H](CC(=O)N[C@H](C(=O)C1CCC(=O)NC1=O)C(C)C)c1ccccc1 (stereo not given in full)	> 64 µg/mL	> 300 nM	> 64 µg/mL	> 64 µg/mL	> 1000 nM	> 64 µg/mL
CC(C)[C@H](NC(=O)C[C@H](NC(=O)/C=C/c1ccccc1)c1ccccc1)C(=O)[C@@H]1C(=O)NC(=O)[C@H]1C	32 µg/mL (≈ 65.4 µM)	9 nM	2 µg/mL (≈ 4.09 µM)	32 µg/mL (≈ 65.4 µM)	75 nM	8 µg/mL (≈ 16.3 µM)
C/C=C/C=C/C(=O)N[C@@H](CC(=O)N[C@H](C(=O)[C@@H]1C(=O)NC(=O)C1(C)C)C(C)C)c1ccccc1	> 64 µg/mL	54 nM	> 64 µg/mL	> 64 µg/mL	900 nM	> 64 µg/mL
C/C=C/C=C/C(=O)N[C@@H](CC(=O)N[C@H](C(=O)C1CC(C)C(=O)NC1=O)C(C)C)c1ccccc1 (stereo not given in full)	> 64 µg/mL	295 nM	> 64 µg/mL	> 64 µg/mL	> 1000 nM	> 64 µg/mL
C/C=C/C=C/C(=O)N[C@@H](CC(=O)N[C@H](C(=O)C1C(=O)NC(=O)CC1C)C(C)C)c1ccccc1 (stereo not given in full)	> 64 µg/mL	> 300 nM	> 64 µg/mL	> 64 µg/mL	> 1000 nM	> 64 µg/mL
C/C=C/C=C/C(=O)N[C@@H](CC(=O)N[C@H](C(=O)[C@@H]1C(=O)NC(=O)[C@H]1C)C(C)C)c1ccccc1	32 µg/mL (≈ 70.6 µM)	6 nM	4 µg/mL (≈ 8.82 µM)	32 µg/mL (≈ 70.6 µM)	96 nM	8 µg/mL (≈ 17.6 µM)
CC(C)[C@H](NC(=O)C[C@H](NC(=O)/C=C/C(=O)O)c1ccccc1)C(=O)[C@@H]1C(=O)NC(=O)[C@H]1C	> 64 µg/mL	2 nM	> 64 µg/mL	> 64 µg/mL	317 nM	> 64 µg/mL
C/C=C/C=C/C(=O)N[C@@H](CC(=O)N[C@H](C(=O)[C@@H]1C(=O)N(OCC)C(=O)[C@H]1C)C(C)C)c1ccccc1	32 µg/mL (≈ 64.3 µM)	100 nM	64 µg/mL (≈ 129 µM)	> 64 µg/mL	123 nM	8 µg/mL (≈ 16.1 µM)
CC(C)[C@H](NC(=O)C[C@H](NC(=O)/C=C/c1ccc(Cl)c(Cl)c1)c1ccccc1)C(=O)[C@@H]1C(=O)NC(=O)[C@H]1C	32 µg/mL (≈ 57.3 µM)	7 nM	1 µg/mL (≈ 1.79 µM)	8 µg/mL (≈ 14.3 µM)	288 nM	2 µg/mL (≈ 3.58 µM)
CC(C)[C@H](NC(=O)C[C@H](NC(=O)/C=C/c1c[nH]cn1)c1ccccc1)C(=O)[C@@H]1C(=O)NC(=O)[C@H]1C	> 64 µg/mL	6 nM	64 µg/mL (≈ 133 µM)	> 64 µg/mL	151 nM	> 64 µg/mL
C/C=C/C=C/C(=O)N[C@@H](CC(=O)N[C@H](C(=O)[C@@H]1C(=O)N(C)C(=O)[C@H]1CC)C(C)C)c1ccccc1	> 64 µg/mL	> 200 nM	> 64 µg/mL	> 64 µg/mL	> 1000 nM	> 64 µg/mL
CC(C)[C@H](NC(=O)C[C@H](NC(=O)/C=C/c1ccc(-c2ccccc2)cc1)c1ccccc1)C(=O)[C@@H]1C(=O)NC(=O)[C@H]1C	16 µg/mL (≈ 28.3 µM)	37 nM	> 64 µg/mL	> 64 µg/mL	540 nM	2 µg/mL (≈ 3.54 µM)
